Results published in ChEMBL document CHEMBL3612055, “Design, synthesis and biological evaluation of 1,3-diphenyl-1H-pyrazole derivatives containing benzimidazole skeleton as potential anticancer and apoptosis inducing agents” (Eur J Med Chem, 2015).
Active and inactive are the calls of the source. The calls are words filed in the database; no cut-off is given here.

Tests used:
MCF7 [1] = experiment: Increase in E-cadherin mRNA expression in human MCF7 cells at IC50 level incubated for 24 hrs by RT-PCR method; type: functional
Method in brief: (§1)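 Total RNA was Trizol-extracted and 1 µg reverse-transcribed with random primers. Real-time PCR ran 95 °C 3 min, then 40 cycles of 95 °C 1 s / 60 °C 20 s. Fold change came from comparative CT, normalised to β-actin. Reactions ran in triplicate, across three experiments.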

HeLa = experiment: Anticancer activity against human HeLa cells assessed as reduction in cell growth incubated for 48 hrs by MTT assay; type: functional, cell-based
MCF7 [2] = experiment: Reduction in mitochondrial membrane potential in human MCF7 cells at IC50 level incubated for 24 hrs by rhodamine 123 staining based fluorescence microscopy; type: functional
Method in brief: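 Harvested cells were loaded with rhodamine 123 (5 µg/mL), washed and incubated 30 min at room temperature. They were analysed by flow cytometry and fluorescence microscopy, and fluorescence loss was quantified by spectrofluorometry vs untreated cells.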

MCF7 [3] = experiment: Induction of apoptosis in human MCF7 cells assessed as increase in Bax mRNA expression at IC50 level incubated for 24 hrs by RT-PCR method; type: functional, cell-based; method in brief: as §1
MCF7 [4] = experiment: Anticancer activity against human MCF7 cells assessed as reduction in cell growth incubated for 48 hrs by MTT assay; type: functional, cell-based; details: MCF7, 48 h
MCF7 [5] = experiment: Induction of apoptosis in human MCF7 cells assessed as increase in caspase-3 mRNA expression at IC50 level incubated for 24 hrs by RT-PCR method; type: functional, cell-based; method in brief: as §1
MCF7 [6] = experiment: Inhibition of cell migration of human MCF7 cells at IC50 level incubated for 24 to 72 hrs by phase contrast microscopy based wound healing assay; type: functional
Method in brief: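 Confluent MCF-7 monolayers (5×10^5 cells/well, 24 h) were scratched with a pipette tip and washed with PBS pH 7.4. Medium with IC50 concentrations was then added. Cells entering the wound were photographed by phase contrast at 0, 24, 48 and 72 h, in ≥3 random fields per well.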

HaCaT = experiment: Cytotoxic activity against human HaCaT cells assessed as reduction in cell growth incubated for 48 hrs by MTT assay; type: cell-based
MCF7 [7] = experiment: Induction of cell morphology changes in human MCF7 cells assessed as cell shrinkage at IC50 level incubated for 48 hrs by phase contrast microscopy; type: functional, cell-based
Method in brief: (§2)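 MCF-7 cells were kept in DMEM/10% FBS and used at passages 4-8. […] Detachment, shrinkage and viable cell numbers were scored under phase contrast microscopy against untreated cells.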

MCF7 [8] = experiment: Effect on CDK1 cyclin D1 mRNA expression in human MCF7 cells at IC50 level incubated for 24 hrs by RT-PCR method; type: functional, cell-based; method in brief: as §1
MCF7 [9] = experiment: Reduction in cyclin D1 mRNA expression in human MCF7 cells at IC50 level incubated for 24 hrs by RT-PCR method; type: functional, cell-based; method in brief: as §1
MCF7 [10] = experiment: Inhibition of colony formation in human MCF7 cells assessed as reduction in clonogenic survival at IC50 level incubated for 24 hrs followed medium replacement with fresh medium and further incubation for 14 days; type: functional
MCF7 [11] = experiment: Induction of apoptosis in human MCF7 cells assessed as DNA fragmentation at IC50 level incubated for 24 hrs by ethidium bromide staining based agarose gel electrophoresis method; type: functional, cell-based
Method in brief: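 Pellets were lysed in SDS/EDTA/Tris pH 8.0 buffer with RNase A (37 °C, 90 min), then proteinase K (50 °C, 1 h). DNA was precipitated with ammonium acetate/ethanol. It was run on 1.5% agarose in TBE and stained with ethidium bromide, against control cells.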

MCF7 [12] = experiment: Induction of ROS generation in human MCF7 cells at IC50 level incubated for 24 hrs by carboxy-DCFDA staining based fluorescence microscopy; type: functional
Method in brief: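 Carboxy-DCFDA (10 µM) was added for 30 min at room temperature in the dark. Cells were washed and resuspended at 5×10^4 cells/mL. Fluorescence was read by spectrofluorometry at ex 488 / em 525 nm, with fluorescence microscopy images also taken.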

MCF7 [13] = experiment: Increase in cyclin B1 mRNA expression in human MCF7 cells at IC50 level incubated for 24 hrs by RT-PCR method; type: functional; method in brief: as §1
MCF7 [14] = experiment: Anticancer activity against human MCF7 cells assessed as reduction in cell viability at IC50 level incubated for 48 hrs; type: functional, cell-based; method in brief: as §2
MCF7 [15] = experiment: Increase in beta-catenin mRNA expression in human MCF7 cells at IC50 level incubated for 24 hrs by RT-PCR method; type: functional; method in brief: as §1
MCF7 [16] = experiment: Induction of cell cycle arrest in human MCF7 cells assessed as reduction in accumulation at S phase at IC50 level incubated for 24 hrs by propidium iodide staining based flow cytometry; type: functional
Method in brief: (§3)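 Floating and adherent cells were fixed in 70% ethanol at 4 °C and rehydrated. They were stained 15 min with PI/Triton X-100/RNase A. 10000 events were acquired by flow cytometry. G0/G1, S and G2/M percentages were gated in FlowJo.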

A549 = experiment: Anticancer activity against human A549 cells assessed as reduction in cell growth incubated for 48 hrs by MTT assay; type: functional, cell-based; details: A549, 48 h
MCF7 [17] = experiment: Induction of cell cycle arrest in human MCF7 cells assessed as accumulation at G1 phase at IC50 level incubated for 24 hrs by propidium iodide staining based flow cytometry (reference value: 72.3%); type: functional; method in brief: as §3
MCF7 [18] = experiment: Induction of cell morphology changes in human MCF7 cells assessed as cell detachment at IC50 level incubated for 48 hrs by phase contrast microscopy; type: functional, cell-based; method in brief: as §2
MCF7 [19] = experiment: Induction of cell cycle arrest in human MCF7 cells assessed as reduction in accumulation at G2/M phase at IC50 level incubated for 24 hrs by propidium iodide staining based flow cytometry; type: functional; method in brief: as §3
MCF7 [20] = experiment: Induction of apoptosis in human MCF7 cells assessed as reduction in Bcl2 mRNA expression at IC50 level incubated for 24 hrs by RT-PCR method; type: functional, cell-based; method in brief: as §1
MCF7 [21] = experiment: Induction of apoptosis in human MCF7 cells assessed as increase in caspase-7 mRNA expression at IC50 level incubated for 24 hrs by RT-PCR method; type: functional, cell-based; method in brief: as §1
MCF7 [22] = experiment: Induction of apoptosis in human MCF7 cells assessed as nuclear fragmentation at IC50 level incubated for 24 hrs by Hoechst […] staining based fluorescence microscopy; type: functional
Method in brief: (§4)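 They were fixed in 4% paraformaldehyde and stained with Hoechst […] (5 µg/mL, 30 min, room temperature). Nuclei in random fields were imaged by fluorescence microscopy (ex 350 / em 460 nm). Apoptotic fraction is mean ± SD of three independent experiments; DMSO control.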

MCF7 [23] = experiment: Induction of apoptosis in human MCF7 cells assessed as chromatin condensation at IC50 level incubated for 24 hrs by Hoechst […] staining based fluorescence microscopy; type: functional; method in brief: as §4

Row | SMILES | fold change (FC) (MCF7 [1]) | IC50 (HeLa) [nM] | inhibition (INH) (MCF7 [2]) [%] | Activity (MCF7 [3]) | IC50 (MCF7 [4]) [nM] | Activity (MCF7 [5]) | inhibition (MCF7 [6]) | IC50 (HaCaT) [nM] | Activity (MCF7 [7]) | Activity (MCF7 [8]) | inhibition (MCF7 [9]) | inhibition (INH) (MCF7 [10]) [%] | Activity (MCF7 [11]) | fold change (FC) (MCF7 [12]) | fold change (FC) (MCF7 [13]) | Activity (MCF7 [14]) | fold change (FC) (MCF7 [15]) | Activity (MCF7 [16]) | IC50 (A549) [nM] | Activity (MCF7 [17]) [%] | further results
1 | Brc1ccc2[nH]c(-c3cn(-c4ccccc4)nc3-c3ccccc3)nc2c1 | 2.2 | 1760 | 62 | Active | 830 | Active | Active | > 50000 | Active | inactive | Active | 50 | Active | 2 | 1.1 | Active | 1.4 | Active | 1810 | 85.2 | Activity (MCF7 [18]): Active; Activity (MCF7 [19]): Active; Activity (MCF7 [20]): Active; Activity (MCF7 [21]): Active
2 | Clc1ccc(-c2nn(-c3ccccc3)cc2-c2nc3cc(Cl)ccc3[nH]2)cc1 | 1.6 | 1630 | 44 | Active | 1170 | Active | Active | > 50000 | Active | inactive | Active | 50 | Active | 2 | 1.1 | Active | 1.4 | Active | 1340 | 81.3 | Activity (MCF7 [22]): 32%; Activity (MCF7 [23]): 32%; Activity (MCF7 [18]): Active; Activity (MCF7 [19]): Active; Activity (MCF7 [20]): Active; Activity (MCF7 [21]): Active
3 | Fc1ccc(-c2nn(-c3ccccc3)cc2-c2nc3cc(F)ccc3[nH]2)cc1 | 1.6 | 1570 | 44 | Active | 950 | Active | Active | > 50000 | Active | inactive | Active | 50 | Active | 2 | 1.1 | Active | 1.4 | Active | 1130 | 84.7 | Activity (MCF7 [22]): 26%; Activity (MCF7 [23]): 26%; Activity (MCF7 [18]): Active; Activity (MCF7 [19]): Active; Activity (MCF7 [20]): Active; Activity (MCF7 [21]): Active
